Source: ChEMBL document CHEMBL1275556, “High prevalence of plasmid-mediated quinolone resistance genes qnr and aac(6')-Ib-cr in clinical isolates of Enterobacteriaceae from nine teaching hospitals in China” (2008)

What was measured:
Enterobacter cloacae [1] = experiment: Antimicrobial activity against aac(6')-Ib-cr-negative Enterobacter cloacae WH42 harboring wild-type GyrA, ParC, GyrB and qnrA genes by agar dilution method; assay type: functional
Citrobacter freundii [2] = experiment: Antimicrobial activity against aac(6')-Ib-cr-positive Citrobacter freundii PU55 harboring GyrA T83I, ParC S80I mutant, wild-type GyrB, qnrA genes by agar dilution method; assay type: functional
Method in brief: (§1)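 MICs were determined by the CLSI agar dilution method (M7-A7) and interpreted against CLSI M100-S17 breakpoints.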

Citrobacter freundii [3] = experiment: Antimicrobial activity against aac(6')-Ib-cr-positive Citrobacter freundii TJ15 harboring GyrA T83I, ParC S80I mutant, wild-type GyrB, qnrB genes by agar dilution method; assay type: functional; method in brief: as §1
Citrobacter freundii [4] = experiment: Antimicrobial activity against aac(6')-Ib-cr-positive Citrobacter freundii PU55T harboring wild-type GyrA, ParC, GyrB and qnrA genes by agar dilution method
Klebsiella pneumoniae [5] = experiment: Antimicrobial activity against aac(6')-Ib-cr-positive Klebsiella pneumoniae SY26 harboring GyrA S83I, ParC S80I mutant, wild-type GyrB and qnrB genes by agar dilution method; assay type: functional
Method in brief: (§2)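 MICs were determined on clinical isolates by CLSI agar dilution (M7-A7) and interpreted against CLSI M100-S17 breakpoints.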

Enterobacter cloacae [6] = experiment: Antimicrobial activity against aac(6')-Ib-cr-negative Enterobacter cloacae GZ47T harboring qnrB gene by agar dilution method; assay type: functional
Escherichia coli [7] = experiment: Antimicrobial activity against aac(6')-Ib-cr-positive Escherichia coli FJ3T harboring wild-type GyrA, ParC, GyrB and qnrB genes by agar dilution method
Enterobacter cloacae [8] = experiment: Antimicrobial activity against aac(6')-Ib-cr-negative Enterobacter cloacae FJ61 harboring GyrA S83I, GyrA D87A, ParC S80I mutant, wild-type GyrB and qnrS genes by agar dilution method; assay type: functional
Citrobacter freundii [9] = experiment: Antimicrobial activity against aac(6')-Ib-cr-positive Citrobacter freundii JN1T by agar dilution method; assay type: functional; method in brief: as §1
Enterobacter cloacae [10] = experiment: Antimicrobial activity against aac(6')-Ib-cr-negative Enterobacter cloacae FJ67 harboring […] and qnrS genes by agar dilution method; assay type: functional
Escherichia coli [11] = experiment: Antimicrobial activity against aac(6')-Ib-cr-negative Escherichia coli PU12 harboring GyrA S83L mutant, wild-type GyrB, ParC and qnrS genes by agar dilution method; assay type: functional; method in brief: as §1
Klebsiella pneumoniae [12] = experiment: Antimicrobial activity against aac(6')-Ib-cr-negative Klebsiella pneumoniae SY22 harboring GyrA S83I, ParC S80I mutant, wild-type GyrB and qnrS genes by agar dilution method; assay type: functional; method in brief: as §1
Klebsiella pneumoniae [13] = experiment: Antimicrobial activity against aac(6')-Ib-cr-positive Klebsiella pneumoniae JN41T harboring qnrB gene by agar dilution method; assay type: functional
Method in brief: (§3)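 Transconjugants were made by conjugating a qnr/aac(6')-Ib-cr donor with azide-resistant E. coli J53. Selection used Trypticase soy agar with sodium azide 150 µg/ml and sulfamethoxazole 180 µg/ml. […] MICs were read by CLSI agar dilution (M7-A7) and interpreted per M100-S17.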

Klebsiella pneumoniae [14] = experiment: Antimicrobial activity against aac(6')-Ib-cr-positive Klebsiella pneumoniae JN132T harboring qnrB gene by agar dilution method; assay type: functional; method in brief: as §3
Citrobacter freundii [15] = experiment: Antimicrobial activity against aac(6')-Ib-cr-positive Citrobacter freundii JN1 harboring GyrA T83I, ParC S80I mutant, wild-type GyrB and qnrA genes by agar dilution method; assay type: functional; method in brief: as §1
Enterobacter cloacae [16] = experiment: Antimicrobial activity against aac(6')-Ib-cr-positive Enterobacter cloacae FJ63 harboring GyrA S83I, GyrA D87A, ParC S80I mutant, wild-type GyrB and qnrS genes by agar dilution method; assay type: functional
Klebsiella pneumoniae [17] = experiment: Antimicrobial activity against aac(6')-Ib-cr-positive Klebsiella pneumoniae JN132 harboring GyrA S83I, ParC S80I mutant, wild-type GyrB and qnrB genes by agar dilution method; assay type: functional; method in brief: as §2
Enterobacter cloacae [18] = experiment: Antimicrobial activity against aac(6')-Ib-cr-positive Enterobacter cloacae FJ63T harboring qnrS gene by agar dilution method; assay type: functional
Enterobacter cloacae [19] = experiment: Antimicrobial activity against aac(6')-Ib-cr-negative Enterobacter cloacae GZ51T harboring qnrA gene by agar dilution method; assay type: functional
Citrobacter freundii [20] = experiment: Antimicrobial activity against aac(6')-Ib-cr-negative Citrobacter freundii JN64T harboring qnrA gene by agar dilution method; assay type: functional; method in brief: as §1
Klebsiella pneumoniae [21] = experiment: Antimicrobial activity against aac(6')-Ib-cr-positive Klebsiella pneumoniae GZ40T harboring qnrB gene by agar dilution method
Citrobacter freundii [22] = experiment: Antimicrobial activity against aac(6')-Ib-cr-negative Citrobacter freundii JN64 harboring GyrA T83I, wild-type ParC, GyrB and qnrA genes by agar dilution method; assay type: functional; method in brief: as §1
Citrobacter freundii [23] = experiment: Antimicrobial activity against aac(6')-Ib-cr-positive Citrobacter freundii JS33T harboring qnrA gene by agar dilution method; assay type: functional; method in brief: as §1
Enterobacter cloacae [24] = experiment: Antimicrobial activity against aac(6')-Ib-cr-negative Enterobacter cloacae GZ51 harboring qnrA gene by agar dilution method; assay type: functional
Enterobacter cloacae [25] = experiment: Antimicrobial activity against aac(6')-Ib-cr-negative Enterobacter cloacae SH39 harboring GyrA S83I, ParC S80I mutant, wild-type GyrB and qnrA genes by agar dilution method; assay type: functional
Enterobacter cloacae [26] = experiment: Antimicrobial activity against aac(6')-Ib-cr-negative Enterobacter cloacae GZ47 harboring qnrB and qnrS genes by agar dilution method; assay type: functional
Citrobacter freundii [27] = experiment: Antimicrobial activity against aac(6')-Ib-cr-positive Citrobacter freundii JS33 harboring GyrA T83I mutant, wild-type ParC, GyrB, qnrA and qnrB genes by agar dilution method; assay type: functional; method in brief: as §1
Citrobacter freundii [28] = experiment: Antimicrobial activity against aac(6')-Ib-cr-positive Citrobacter freundii TJ15T harboring wild-type GyrA, ParC, GyrB genes by agar dilution method; assay type: functional; method in brief: as §1
Klebsiella pneumoniae [29] = experiment: Antimicrobial activity against aac(6')-Ib-cr-positive Klebsiella pneumoniae GZ40 harboring GyrA S83I, ParC S80I mutant, wild-type GyrB and qnrB genes by agar dilution method; assay type: functional; method in brief: as §1
Enterobacter cloacae [30] = experiment: Antimicrobial activity against aac(6')-Ib-cr-negative Enterobacter cloacae FJ67T harboring qnrS gene by agar dilution method; assay type: functional
Klebsiella pneumoniae [31] = experiment: Antimicrobial activity against aac(6')-Ib-cr-positive Klebsiella pneumoniae SY26T harboring wild-type GyrA, ParC, GyrB and qnrB genes by agar dilution method; assay type: functional
Method in brief: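 Transconjugants were made by conjugating a qnr/aac(6')-Ib-cr donor with azide-resistant E. coli J53. MICs were read by CLSI agar dilution (M7-A7) and interpreted per M100-S17.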

Escherichia coli [32] = experiment: Antimicrobial activity against aac(6')-Ib-cr-positive Escherichia coli FJ3 harboring GyrA S83L, ParC S80R mutant, wild-type GyrB and qnrB genes by agar dilution method; assay type: functional; method in brief: as §1
Enterobacter cloacae [33] = experiment: Antimicrobial activity against aac(6')-Ib-cr-negative Enterobacter cloacae SH39T harboring qnrA gene by agar dilution method; assay type: functional
Klebsiella pneumoniae [34] = experiment: Antimicrobial activity against aac(6')-Ib-cr-positive Klebsiella pneumoniae JN41 harboring GyrA S83I, ParC S80I mutant, wild-type GyrB and qnrB genes by agar dilution method; assay type: functional; method in brief: as §2
Enterobacter cloacae [35] = experiment: Antimicrobial activity against aac(6')-Ib-cr-negative Enterobacter cloacae WH42T harboring qnrA gene by agar dilution method; assay type: functional
Enterobacter cloacae [36] = experiment: Antimicrobial activity against aac(6')-Ib-cr-negative Enterobacter cloacae FJ61T harboring qnrS gene by agar dilution method; assay type: functional
Klebsiella pneumoniae [37] = experiment: Antimicrobial activity against aac(6')-Ib-cr-positive Klebsiella pneumoniae WH99T harboring qnrB gene by agar dilution method; assay type: functional; method in brief: as §3
Klebsiella pneumoniae [38] = experiment: Antimicrobial activity against aac(6')-Ib-cr-positive Klebsiella pneumoniae WH99 harboring wild-type GyrA, ParC, GyrB and qnrB genes by agar dilution method; assay type: functional; method in brief: as §2
Klebsiella pneumoniae [39] = experiment: Antimicrobial activity against aac(6')-Ib-cr-negative Klebsiella pneumoniae SY22T harboring qnrS gene by agar dilution method; assay type: functional; method in brief: as §1
Escherichia coli [40] = experiment: Antimicrobial activity against aac(6')-Ib-cr-negative Escherichia coli PU12T harboring wild-type GyrA, GyrB, ParC and qnrS genes by agar dilution method; assay type: functional; method in brief: as §1

| Molecule | MIC (Enterobacter cloacae [1]) | MIC (Citrobacter freundii [2]) | MIC (Citrobacter freundii [3]) | MIC (Klebsiella pneumoniae [5]) | MIC (Enterobacter cloacae [6]) | MIC (Enterobacter cloacae [8]) | MIC (Citrobacter freundii [9]) | MIC (Enterobacter cloacae [10]) | MIC (Escherichia coli [11]) | MIC (Klebsiella pneumoniae [12]) | MIC (Klebsiella pneumoniae [13]) | MIC (Klebsiella pneumoniae [14]) | MIC (Citrobacter freundii [15]) | MIC (Enterobacter cloacae [16]) | MIC (Klebsiella pneumoniae [17]) | MIC (Enterobacter cloacae [18]) | MIC (Enterobacter cloacae [19]) | MIC (Citrobacter freundii [20]) | MIC (Citrobacter freundii [22]) | MIC (Citrobacter freundii [23]) | other results |
| --- | --- | --- | --- | --- | --- | --- | --- | --- | --- | --- | --- | --- | --- | --- | --- | --- | --- | --- | --- | --- | --- |
| C[C@H]1COc2c(N3CCN(C)CC3)c(F)cc3c(=O)c(C(=O)O)cn1c23.C[C@H]1COc2c(N3CCN(C)CC3)c(F)cc3c(=O)c(C(=O)O)cn1c23.O [LEVOFLOXACIN] | 2 µg/mL | 32 µg/mL | 4 µg/mL | 32 µg/mL | 0.25 µg/mL | > 32 µg/mL | 0.25 µg/mL | 8 µg/mL | 4 µg/mL | > 32 µg/mL | 0.25 µg/mL | 0.25 µg/mL | 16 µg/mL | > 32 µg/mL | 8 µg/mL | 0.5 µg/mL | 0.25 µg/mL | 0.5 µg/mL | 8 µg/mL | 0.25 µg/mL | MIC (Citrobacter freundii [4]): 0.25 µg/mL; MIC (Escherichia coli [7]): 0.25 µg/mL; MIC (Klebsiella pneumoniae [21]): 0.25 µg/mL; MIC (Enterobacter cloacae [24]): 0.5 µg/mL; MIC (Enterobacter cloacae [25]): 32 µg/mL; MIC (Enterobacter cloacae [26]): 2 µg/mL; MIC (Citrobacter freundii [27]): 2 µg/mL; MIC (Citrobacter freundii [28]): 0.5 µg/mL; MIC (Klebsiella pneumoniae [29]): > 32 µg/mL; MIC (Enterobacter cloacae [30]): 1 µg/mL; MIC (Klebsiella pneumoniae [31]): 0.25 µg/mL; MIC (Escherichia coli [32]): 4 µg/mL; MIC (Enterobacter cloacae [33]): 0.5 µg/mL; MIC (Klebsiella pneumoniae [34]): > 32 µg/mL; MIC (Enterobacter cloacae [35]): 0.25 µg/mL; MIC (Enterobacter cloacae [36]): 0.5 µg/mL; MIC (Klebsiella pneumoniae [37]): 0.25 µg/mL |
| GENTAMICIN | 16 µg/mL | 1 µg/mL | 256 µg/mL | > 256 µg/mL | 128 µg/mL | 128 µg/mL | 1 µg/mL | 2 µg/mL | 2 µg/mL | 128 µg/mL | 1 µg/mL | > 256 µg/mL | 1 µg/mL | > 256 µg/mL | > 256 µg/mL | > 256 µg/mL | > 256 µg/mL | > 256 µg/mL | > 256 µg/mL | 16 µg/mL | MIC (Klebsiella pneumoniae [38]): 128 µg/mL; MIC (Enterobacter cloacae [24]): > 256 µg/mL; MIC (Enterobacter cloacae [25]): 8 µg/mL; MIC (Enterobacter cloacae [26]): 256 µg/mL; MIC (Citrobacter freundii [27]): 64 µg/mL; MIC (Citrobacter freundii [28]): 1 µg/mL; MIC (Klebsiella pneumoniae [29]): 1 µg/mL; MIC (Enterobacter cloacae [30]): 1 µg/mL; MIC (Klebsiella pneumoniae [39]): 32 µg/mL; MIC (Klebsiella pneumoniae [31]): > 256 µg/mL; MIC (Escherichia coli [32]): 128 µg/mL; MIC (Enterobacter cloacae [33]): 4 µg/mL; MIC (Klebsiella pneumoniae [34]): 1 µg/mL; MIC (Enterobacter cloacae [35]): 8 µg/mL; MIC (Escherichia coli [40]): 1 µg/mL; MIC (Enterobacter cloacae [36]): 1 µg/mL; MIC (Klebsiella pneumoniae [37]): 128 µg/mL |
